The values that follow come from ChEMBL document CHEMBL1124455, “Benzodiazepine receptor binding activity of 6,9-disubstituted purines” (J Med Chem, 1989).

Assay [1] addresses T1, GABA-A receptor; anion channel (Rattus norvegicus) (UniProt O09028+P15431+P18506+P18508+P19969+P20236+P23574+P23576+P28471+P28473+P30191+P62813+P63079+P63138+Q91ZM7+Q9ES14). The experiment in a line: The percent inhibition of [3H]diazepam binding to the benzodiazepine receptor of rat brain elicited by 100 uM of compound.
Assay [2] deals with GABA-A receptor; anion channel. The experiment in a line: Concentration that inhibits binding of 1.5 nM [3H]diazepam to rat brain benzodiazepine receptor. The gist of the method:
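Membranes from male Sprague-Dawley rat brain (110–220 g; cerebellum and pons medulla removed), homogenized in 0.32 M sucrose. The 30000g pellet was stored frozen and resuspended in Tris-HCl pH 7.5. Filtered on GF/C and washed with ice-cold buffer, then scintillation counted.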

Assay [3] concerns Rattus norvegicus. The experiment in a line: Effect on conflict responding in Long-Evans rats when 25 mg/kg was administered by oral gavage in a modified Geller-Seifter conflict schedule. In kind it is functional. Summed up: (§1)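 Rats run on a modified Geller-Seifter conflict schedule. Shock was 0.00 mA for the first response of each conflict period, rising by 0.05 mA per successive response. 25 mg/kg given by oral gavage as a 0.5% methylcellulose suspension, 60 min before the operant session. Result is percent change in conflict responses versus the preceding day, mean and SEM, at least four rats.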

Assay [4] addresses T1, GABA-A receptor; anion channel (Rattus norvegicus). The assay is described as follows: Percent inhibition of [3H]diazepam binding to rat brain GABA-A benzodiazepine receptor at 100 uM. Summed up:
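Membranes from male Sprague-Dawley rat brain (110–220 g; cerebellum and pons medulla removed), homogenized in 0.32 M sucrose. The 30000g pellet was stored frozen and resuspended in Tris-HCl pH 7.5. […] Filtered on GF/C and washed with ice-cold buffer, then scintillation counted. Percent inhibition of specific binding at 100 μM; IC50 usually determined when >75%.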

The subject of assay [5] is Rattus norvegicus. The assay is described as follows: Effect on conflict responding in Long-Evans rats when 25 mg/kg was administered by oral gavage in a modified Geller-Seifter conflict schedule and the value ranges from -10 to + 13. In kind it is functional. Summed up: as §1
Assay [6] concerns Rattus norvegicus. The experiment in a line: Effect on conflict responding in Long-Evans rats when 10 mg/kg was administered by oral gavage in a modified Geller-Seifter conflict schedule. In kind it is functional. The gist of the method:
(§2)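 Rats on a modified Geller-Seifter operant conflict schedule were dosed by oral gavage as a 0.5% methylcellulose suspension 60 min before the session. Shock was 0.00 mA for the first response in each conflict period, rising 0.05 mA with each further response. The value is the percent change in conflict responses from the preceding day, as mean and SEM of at least four rats.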

In assay [7] the test system is Rattus norvegicus. The experiment in a line: Effect on conflict responding in Long-Evans rats when 5 mg/kg was administered by oral gavage in a modified Geller-Seifter conflict schedule. In kind it is functional. Summed up: as §2
[8] abbreviates: in the assay text read “10 uM” for “100 uM”.

For the compound `C[C@H](c1ccccc1)n1cnc2c(N(C)C)ncnc21`, the inhibition in assay [1] turned out to be 56%. `CN(C)c1ncnc2c1ncn2C1CCCc2ccccc21` (stereo unspecified) gave an IC50 in assay [2] of 22 µM.

With `CN(C)c1ncnc2c1ncn2Cc1cccc(N)c1`, the Change in conflict in the assay with Rattus norvegicus [3] is given as 4%. Further, the IC50 in assay [2] turned out to be 0.9 µM. In assay [1], `CN(C)c1ncnc2c1ncn2Cc1cccc([N+](=O)[O-])c1` registered an inhibition of 48%.

On to `C[C@@H](c1ccccc1)n1cnc2c(N(C)C)ncnc21`, for which the Change in conflict in the assay on Rattus norvegicus [3] is recorded as 5%. In assay [2], this compound registered an IC50 of 2.1 µM.

`CN(C)c1ncnc2c1ncn2C` displayed an inhibition in assay [1] of 0%.

For the compound `CSc1ncnc2c1ncn2Cc1ccccc1`, in the assay with Rattus norvegicus [3], the Change in conflict was 13%. This compound also registered an IC50 in assay [2] of 3.3 µM. The compound `CCN(C)c1ncnc2c1ncn2Cc1ccccc1` had an IC50 in assay [2] of 19 µM. For the compound `CN(C)c1ncnc2c1ncn2Cc1cccc(OC(=O)C(C)(C)C)c1`, the Change in conflict in the assay on Rattus norvegicus [3] was 6%. The compound further registered an IC50 in assay [2] of 1.6 µM. In assay [2], `Oc1ncnc2c1ncn2Cc1ccccc1` registered a 50% inhibitory concentration (IC50) of 19 µM. That is a double-digit micromolar value.

The compound `CN(C)c1ncnc2c1ncn2Cc1ccccc1N` came in with an inhibition in assay [1] (setting [8]) of 19%.

`CN(C)c1ncnc2c1ncn2-c1ccccc1` registered an inhibition in assay [4] of 0%. As for `COc1ccc(Cn2cnc3c(N(C)C)ncnc32)cc1`, in assay [1], the inhibition stood at 0%. On the same count and under the same terms, in the case of `CN(C)c1ncnc2c1ncn2Cc1cccc(I)c1` it was 64%. In assay [1] (setting [8]), `CN(C)c1ncnc2c1ncn2Cc1ccccc1[N+](=O)[O-]` came in with an inhibition of 48%. `CN(C)c1ncnc2c1ncn2Cc1ccccc1Cl` displayed an IC50 in assay [2] of 13 µM. In other words, the double-digit micromolar range. For `OCCNc1ncnc2c1ncn2Cc1ccccc1`, the inhibition in assay [4] was determined as 73%. In turn, `CN(C)c1ncnc2c1ncn2Cc1cccc(F)c1` came in with an IC50 in assay [2] of 7.3 µM. Regarding `c1ccc(Cn2cnc3c(N4CCCC4)ncnc32)cc1`, the Change in conflict in the assay with Rattus norvegicus [3] worked out at 10%. Also, in assay [2], the IC50 was found to be 16 µM. `CN(C)c1ncnc2c1ncn2Cc1cccc(Cl)c1` returned an inhibition in assay [1] of 59%.

As for `Cn1cnc2c(ncn2Cc2ccccc2)c1=O`, the Change in conflict in the assay with Rattus norvegicus [3] is recorded as -16%. The compound further gave an IC50 in assay [2] of 15.5 µM. As to `CN(C)c1ncnc2c1ncn2C1Cc2ccccc2C1`, in assay [4], the inhibition was 48%. As for `CN(C)c1ncnc2c1ncn2Cc1ccc(N)cc1`, the inhibition in assay [1] was 67%.

Consider `c1ccc(Cn2cnc3c(N4CCC4)ncnc32)cc1`, for which the Change in conflict with Rattus norvegicus [3] was -7%. For the same compound, in assay [2], the IC50 worked out at 15 µM. `CN(C)c1ncnc2c1ncn2Cc1ccc(O)cc1` showed an inhibition in assay [1] (setting [8]) of 15%. For `CN(C)c1ncnc2c1ncn2Cc1ccc(F)cc1`, the inhibition in assay [1] amounted to 23%. In turn, `CN(C)c1ncnc2c1ncn2CCc1ccccc1` returned an inhibition in assay [1] of 0%. With `COc1ccccc1Cn1cnc2c(N(C)C)ncnc21`, in assay [2], the IC50 came to 20 µM. In assay [4], `c1ccc(Cn2cnc3c(NC4CC4)ncnc32)cc1` gave an inhibition of 68%.

Take `CN(C)c1ncnc2c1ncn2Cc1ccccc1F`: the Change in conflict with Rattus norvegicus [3] was 17%. The compound further displayed an IC50 in assay [2] of 5.4 µM.

`CN(C)c1ncnc2c1ncn2Cc1cccc(C(F)(F)F)c1`: the inhibition in assay [1] worked out at 49%. On the same count and under the same terms, in the case of `CN(C)c1ncnc2nc[nH]c12` it was 57%. As for `CN(c1ncnc2c1ncn2Cc1ccccc1)C1CCCC1`, in the assay on Rattus norvegicus [5], the Change in conflict was -10%. Besides, in assay [2], the IC50 stood at 14 µM.

Consider `Cc1cccc(Cn2cnc3c(N(C)C)ncnc32)c1`, for which, in assay [1], the inhibition was determined as 62%. The same measure, in the same setting: in the case of `CN(C)c1ncnc2c1ncn2Cc1cccc(Br)c1` it was 63%; in that of `CN(C)c1ncnc2c1ncn2Cc1ccc(OCc2ccccc2)cc1`, 11%. Turning to `COc1ncnc2c1ncn2Cc1ccccc1` [9-BENZYL-6-METHOXY-9H-PURINE], in the assay with Rattus norvegicus [3], the Change in conflict was 26%. This compound had an IC50 in assay [2] of 14 µM.

For the compound `CN(C)c1ncnc2c1ncn2Cc1cccc(O)c1`, the Change in conflict with Rattus norvegicus [3] turned out to be 2%. For the same compound, in assay [2], the IC50 was determined as 1.2 µM. As for `CNC1=Nc2ccc(Cl)cc2C(c2ccccc2)=[N+]([O-])C1` [CHLORDIAZEPOXIDE], the values for the Change in conflict in the assay with Rattus norvegicus [3], with Rattus norvegicus [6] and in the assay with Rattus norvegicus [7] were 67%, 46% and 24%, respectively. Further, in assay [2], the IC50 was 0.2 µM.

In assay [1], `CN(C)c1ncnc2c1ncn2Cc1cccc(C#N)c1` came in with an inhibition of 70%. For the compound `Nc1ncnc2c1ncn2Cc1ccccc1` [9-BENZYL-9H-ADENINE], the IC50 in assay [2] came out at 37 µM.

In the case of `CN(C)c1ncnc2c1ncn2Cc1ccc(Cl)cc1`, the inhibition in assay [1] came to 24%. Turning to `CN(C)c1ncnc2c1ncn2Cc1cccc(CO)c1`, the Change in conflict with Rattus norvegicus [3] is recorded as 4%. Further, in assay [2], the IC50 amounted to 5 µM. With `CN(C)c1ncnc2c1ncn2CCCc1ccccc1`, the inhibition in assay [1] was 0%. On to `CCNc1ncnc2c1ncn2Cc1ccccc1`, for which the IC50 in assay [2] amounted to 19 µM. This lies in the double-digit micromolar range.

Regarding `Clc1ncnc2c1ncn2Cc1ccccc1`, the inhibition in assay [1] is 40%. With `CC(=O)Oc1cccc(Cn2cnc3c(N(C)C)ncnc32)c1`, the Change in conflict with Rattus norvegicus [3] is recorded as 2%. Also, the IC50 in assay [2] is 0.44 µM. For `CN(C)c1ncnc2c1ncn2Cc1ccc([N+](=O)[O-])cc1`, the inhibition in assay [1] is 23%.

Turning to `CN(C)c1ncnc2c1ncn2Cc1ccc(C#N)cc1`, the inhibition in assay [1] turned out to be 26%. On the same count and under the same terms, in the case of `Cc1ccc(Cn2cnc3c(N(C)C)ncnc32)cc1` it was 22%. In assay [1], `CCN(CC)c1ncnc2c1ncn2Cc1ccccc1` displayed an inhibition of 83%. With `c1ccc(Cn2cnc3cncnc32)cc1`, in assay [4], the inhibition was determined as 34%. In the case of `CNc1ncnc2c1ncn2Cc1ccccc1`, the Change in conflict in the assay with Rattus norvegicus [3] is -3%. For the same compound, in assay [2], the half-maximal inhibitory concentration (IC50) was 24 µM. In assay [1], `CC(=O)Nc1ccc(Cn2cnc3c(N(C)C)ncnc32)cc1` showed an inhibition of 22%. On to `CN(C)c1ncnc2c1ncn2Cc1ccccc1`, for which, in the assay on Rattus norvegicus [3], the Change in conflict was -17%. For the same compound, the IC50 in assay [2] was 13 µM.

For `CN(C)c1ncnc2c1ncn2C(c1ccccc1)c1ccccc1`, the IC50 in assay [2] was 17 µM.

Compound `Cc1ccccc1Cn1cnc2c(N(C)C)ncnc21` had an inhibition in assay [1] of 70%. In assay [1], `COc1cccc(Cn2cnc3c(N(C)C)ncnc32)c1` came in with an inhibition of 70%.

The term inhibition denotes the drop in the measured response relative to a control, in per cent. For orientation: IC50 means the concentration needed to halve the response being measured.
